Active and inactive are the calls of the source. The calls are words filed in the database; no cut-off is given here.
How the values were obtained:
A549 [1] = assay: Growth inhibition of human A549 cells at 10 uM after 24 hrs by MTT assay relative to control; assay type: functional; conditions: A549, 24 h, read-out: GI
Procedure, shortened: (§1)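 Monolayers seeded 24 h before treatment, then exposed to compound, with DMEM or RPMI 1640 plus 10% FBS as growth medium. MTT (5 mg mL–1 stock) incubated 2–4 h at 37 °C, formazan dissolved in DMSO, and absorbance read at 570 nm. Growth inhibition reported as % of control.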

HepG2 [2] = assay: Growth inhibition of human HepG2 cells at 10 uM after 24 hrs by MTT assay relative to control; assay type: functional; conditions: HepG2, 24 h, read-out: GI; procedure, shortened: as §1
KB [3] = assay: Growth inhibition of human KB cells at 10 uM after 24 hrs by MTT assay relative to control; assay type: functional; conditions: read-out: GI; procedure, shortened: as §1
MCF7 [4] = assay: Growth inhibition of human MCF7 cells at 10 uM after 24 hrs by MTT assay relative to control; assay type: functional; conditions: MCF7, 24 h, read-out: GI; procedure, shortened: as §1
HeLa [5] = assay: Growth inhibition of human HeLa cells at 10 uM after 24 hrs by MTT assay relative to control; assay type: functional; conditions: read-out: GI; procedure, shortened: as §1
HCT-116 [6] = assay: Growth inhibition of human HCT116 cells at 10 uM after 24 hrs by MTT assay relative to control; assay type: functional; conditions: HCT-116, 24 h, read-out: GI; procedure, shortened: as §1
A549 [7] = assay: Growth inhibition of human A549 cells at 5 uM after 24 hrs by MTT assay relative to control; assay type: functional; conditions: A549, 24 h, read-out: GI; procedure, shortened: as §1
HepG2 [8] = assay: Growth inhibition of human HepG2 cells at 5 uM after 24 hrs by MTT assay relative to control; assay type: functional; conditions: HepG2, 24 h, read-out: GI; procedure, shortened: as §1
KB [9] = assay: Growth inhibition of human KB cells at 5 uM after 24 hrs by MTT assay relative to control; assay type: functional; conditions: read-out: GI; procedure, shortened: as §1
MCF7 [10] = assay: Growth inhibition of human MCF7 cells at 5 uM after 24 hrs by MTT assay relative to control; assay type: functional; conditions: MCF7, 24 h, read-out: GI; procedure, shortened: as §1
HeLa [11] = assay: Growth inhibition of human HeLa cells at 5 uM after 24 hrs by MTT assay relative to control; assay type: functional; conditions: read-out: GI; procedure, shortened: as §1
HCT-116 [12] = assay: Growth inhibition of human HCT116 cells at 5 uM after 24 hrs by MTT assay relative to control; assay type: functional; conditions: HCT-116, 24 h, read-out: GI; procedure, shortened: as §1
L02 [13] = assay: Cytotoxicity against human LO2 cells assessed as reduction in cell growth at 5 to 10 uM after 24 hrs by MTT assay; assay type: cell-based; conditions: l02, 24 h
HCT-116 [14] = assay: Growth inhibition of human HCT116 cells at 2.5 uM after 24 hrs by MTT assay relative to control; assay type: functional; conditions: HCT-116, 24 h, read-out: GI; procedure, shortened: as §1
HCT-116 [15] = assay: Potentiation of cisplatin-induced antiproliferative activity against human HCT116 cells assessed as cell growth inhibition at 2.5 uM preincubated for 24 hrs followed by 2.5 uM cisplatin addition and measured after 48 hrs by MTT assay (reference value: 26.98 +/-2.84%); assay type: functional; conditions: read-out: GI
L02 [16] = assay: Cytotoxicity against human LO2 cells assessed as reduction in cell growth at 2.5 uM preincubated for 24 hrs followed by cisplatin addition and measured after 48 hrs by MTT assay; assay type: cell-based; conditions: l02, 48 h
HCT-116 [17] = assay: Induction of morphological changes in human HCT116 cells assessed as chromatin condensation at 2.5 uM measured after 24 hrs by Hoechst 33258 staining based fluorescence microscopic analysis; assay type: functional, cell-based
HCT-116 [18] = assay: Induction of morphological changes in human HCT116 cells assessed as cell shrinkage at 2.5 uM measured after 24 hrs by Hoechst 33258 staining based fluorescence microscopic analysis; assay type: functional
HCT-116 [19] = assay: Induction of morphological changes in human HCT116 cells assessed as reduction in number of adherent cells at 2.5 uM measured after 24 hrs by Hoechst 33258 staining based fluorescence microscopic analysis; assay type: functional, cell-based
HCT-116 [20] = assay: Potentiation of cisplatin-induced morphological changes in human HCT116 cells assessed as chromatin condensation at 2.5 uM preincubated for 24 hrs followed by cisplatin addition and measured after 48 hrs by Hoechst 33258 staining based fluorescence microscopic analysis; assay type: functional, cell-based
Procedure, shortened: (§2)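 HCT116 given compound for 24 h, then cisplatin (2.5 μM) for 48 h. Fixed in 4% paraformaldehyde, stained with Hoechst 33258 at 5 μg mL–1, and nuclei examined and counted under a fluorescence microscope. Blue fluorescence quantified, with t-test over three independent experiments.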

HCT-116 [21] = assay: Potentiation of cisplatin-induced morphological changes in human HCT116 cells assessed as cell shrinkage at 2.5 uM preincubated for 24 hrs followed by cisplatin addition and measured after 48 hrs by Hoechst 33258 staining based fluorescence microscopic analysis; assay type: functional; procedure, shortened: as §2
HCT-116 [22] = assay: Potentiation of cisplatin-induced morphological changes in human HCT116 cells assessed as reduction in number of adherent cells at 2.5 uM preincubated for 24 hrs followed by cisplatin addition and measured after 48 hrs by Hoechst 33258 staining based fluorescence microscopic analysis; assay type: functional, cell-based; procedure, shortened: as §2
HCT-116 [23] = assay: Induction of apoptosis in human HCT116 cells assessed as viable cells at 2.5 uM after 24 hrs by Annexin V-FITC/propidium iodide staining based flow cytometry (reference value: 76.5%); assay type: functional; conditions: HCT-116, 24 h, read-out: Activity
HCT-116 [24] = assay: Induction of apoptosis in human HCT116 cells assessed as early apoptotic cells at 2.5 uM after 24 hrs by Annexin V-FITC/propidium iodide staining based flow cytometry (reference value: 5.75%); assay type: functional
HCT-116 [25] = assay: Induction of apoptosis in human HCT116 cells assessed as late apoptotic cells at 2.5 uM after 24 hrs by Annexin V-FITC/propidium iodide staining based flow cytometry (reference value: 7.36%); assay type: functional
HCT-116 [26] = assay: Induction of apoptosis in human HCT116 cells assessed as necrotic cells at 2.5 uM after 24 hrs by Annexin V-FITC/propidium iodide staining based flow cytometry (reference value: […]); assay type: functional
HCT-116 [27] = assay: Potentiation of cisplatin-induced apoptosis in human HCT116 cells assessed as viable cells at 2.5 uM preincubated for 24 hrs followed by cisplatin addition and measured after 48 hrs by Annexin V-FITC/propidium iodide staining based flow cytometry (reference value: 73.2%); assay type: functional; conditions: read-out: Activity
Procedure, shortened: (§3)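 HCT116 pretreated with compound for 24 h, then cisplatin at 2.5 μM added for 48 h. Cells harvested, washed in cold PBS, pelleted, stained with annexin V-FITC and propidium iodide, and counted by flow cytometry. Three independent experiments.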

HCT-116 [28] = assay: Potentiation of cisplatin-induced apoptosis in human HCT116 cells assessed as early apoptotic cells at 2.5 uM preincubated for 24 hrs followed by cisplatin addition and measured after 48 hrs by Annexin V-FITC/propidium iodide staining based flow cytometry (reference value: 4.07%); assay type: functional; procedure, shortened: as §3
HCT-116 [29] = assay: Potentiation of cisplatin-induced apoptosis in human HCT116 cells assessed as late apoptotic cells at 2.5 uM preincubated for 24 hrs followed by cisplatin addition and measured after 48 hrs by Annexin V-FITC/propidium iodide staining based flow cytometry (reference value: 11.5%); assay type: functional; procedure, shortened: as §3
HCT-116 [30] = assay: Potentiation of cisplatin-induced apoptosis in human HCT116 cells assessed as necrotic cells at 2.5 uM preincubated for 24 hrs followed by cisplatin addition and measured after 48 hrs by Annexin V-FITC/propidium iodide staining based flow cytometry (reference value: 11.3%); assay type: functional; procedure, shortened: as §3
[31] = biological target: Serine/threonine-protein kinase ATR (Homo sapiens) (UniProt Q13535); assay: Inhibition of ATR in human HCT116 cells assessed as reduction in cisplatin-induced CHK1 expression preincubated for 24 hrs followed by cisplatin addition and measured after 48 hrs by Western blot analysis; assay type: cell-based
Procedure, shortened: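 HCT116 exposed to compound for 24 h before 48 h with cisplatin at 2.5 μM. Lysis in RIPA buffer with protease and phosphatase inhibitors, protein measured by BCA, equal loads run on 12% SDS-PAGE and moved to PVDF. Blocked in 5% milk, anti-CHK1 mouse mAb overnight at 4 °C, HRP secondary and ECL detection, GAPDH as loading control.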

Chain of Serine/threonine-protein kinase ATR (Homo sapiens) (Q13535 whole entry, looked up): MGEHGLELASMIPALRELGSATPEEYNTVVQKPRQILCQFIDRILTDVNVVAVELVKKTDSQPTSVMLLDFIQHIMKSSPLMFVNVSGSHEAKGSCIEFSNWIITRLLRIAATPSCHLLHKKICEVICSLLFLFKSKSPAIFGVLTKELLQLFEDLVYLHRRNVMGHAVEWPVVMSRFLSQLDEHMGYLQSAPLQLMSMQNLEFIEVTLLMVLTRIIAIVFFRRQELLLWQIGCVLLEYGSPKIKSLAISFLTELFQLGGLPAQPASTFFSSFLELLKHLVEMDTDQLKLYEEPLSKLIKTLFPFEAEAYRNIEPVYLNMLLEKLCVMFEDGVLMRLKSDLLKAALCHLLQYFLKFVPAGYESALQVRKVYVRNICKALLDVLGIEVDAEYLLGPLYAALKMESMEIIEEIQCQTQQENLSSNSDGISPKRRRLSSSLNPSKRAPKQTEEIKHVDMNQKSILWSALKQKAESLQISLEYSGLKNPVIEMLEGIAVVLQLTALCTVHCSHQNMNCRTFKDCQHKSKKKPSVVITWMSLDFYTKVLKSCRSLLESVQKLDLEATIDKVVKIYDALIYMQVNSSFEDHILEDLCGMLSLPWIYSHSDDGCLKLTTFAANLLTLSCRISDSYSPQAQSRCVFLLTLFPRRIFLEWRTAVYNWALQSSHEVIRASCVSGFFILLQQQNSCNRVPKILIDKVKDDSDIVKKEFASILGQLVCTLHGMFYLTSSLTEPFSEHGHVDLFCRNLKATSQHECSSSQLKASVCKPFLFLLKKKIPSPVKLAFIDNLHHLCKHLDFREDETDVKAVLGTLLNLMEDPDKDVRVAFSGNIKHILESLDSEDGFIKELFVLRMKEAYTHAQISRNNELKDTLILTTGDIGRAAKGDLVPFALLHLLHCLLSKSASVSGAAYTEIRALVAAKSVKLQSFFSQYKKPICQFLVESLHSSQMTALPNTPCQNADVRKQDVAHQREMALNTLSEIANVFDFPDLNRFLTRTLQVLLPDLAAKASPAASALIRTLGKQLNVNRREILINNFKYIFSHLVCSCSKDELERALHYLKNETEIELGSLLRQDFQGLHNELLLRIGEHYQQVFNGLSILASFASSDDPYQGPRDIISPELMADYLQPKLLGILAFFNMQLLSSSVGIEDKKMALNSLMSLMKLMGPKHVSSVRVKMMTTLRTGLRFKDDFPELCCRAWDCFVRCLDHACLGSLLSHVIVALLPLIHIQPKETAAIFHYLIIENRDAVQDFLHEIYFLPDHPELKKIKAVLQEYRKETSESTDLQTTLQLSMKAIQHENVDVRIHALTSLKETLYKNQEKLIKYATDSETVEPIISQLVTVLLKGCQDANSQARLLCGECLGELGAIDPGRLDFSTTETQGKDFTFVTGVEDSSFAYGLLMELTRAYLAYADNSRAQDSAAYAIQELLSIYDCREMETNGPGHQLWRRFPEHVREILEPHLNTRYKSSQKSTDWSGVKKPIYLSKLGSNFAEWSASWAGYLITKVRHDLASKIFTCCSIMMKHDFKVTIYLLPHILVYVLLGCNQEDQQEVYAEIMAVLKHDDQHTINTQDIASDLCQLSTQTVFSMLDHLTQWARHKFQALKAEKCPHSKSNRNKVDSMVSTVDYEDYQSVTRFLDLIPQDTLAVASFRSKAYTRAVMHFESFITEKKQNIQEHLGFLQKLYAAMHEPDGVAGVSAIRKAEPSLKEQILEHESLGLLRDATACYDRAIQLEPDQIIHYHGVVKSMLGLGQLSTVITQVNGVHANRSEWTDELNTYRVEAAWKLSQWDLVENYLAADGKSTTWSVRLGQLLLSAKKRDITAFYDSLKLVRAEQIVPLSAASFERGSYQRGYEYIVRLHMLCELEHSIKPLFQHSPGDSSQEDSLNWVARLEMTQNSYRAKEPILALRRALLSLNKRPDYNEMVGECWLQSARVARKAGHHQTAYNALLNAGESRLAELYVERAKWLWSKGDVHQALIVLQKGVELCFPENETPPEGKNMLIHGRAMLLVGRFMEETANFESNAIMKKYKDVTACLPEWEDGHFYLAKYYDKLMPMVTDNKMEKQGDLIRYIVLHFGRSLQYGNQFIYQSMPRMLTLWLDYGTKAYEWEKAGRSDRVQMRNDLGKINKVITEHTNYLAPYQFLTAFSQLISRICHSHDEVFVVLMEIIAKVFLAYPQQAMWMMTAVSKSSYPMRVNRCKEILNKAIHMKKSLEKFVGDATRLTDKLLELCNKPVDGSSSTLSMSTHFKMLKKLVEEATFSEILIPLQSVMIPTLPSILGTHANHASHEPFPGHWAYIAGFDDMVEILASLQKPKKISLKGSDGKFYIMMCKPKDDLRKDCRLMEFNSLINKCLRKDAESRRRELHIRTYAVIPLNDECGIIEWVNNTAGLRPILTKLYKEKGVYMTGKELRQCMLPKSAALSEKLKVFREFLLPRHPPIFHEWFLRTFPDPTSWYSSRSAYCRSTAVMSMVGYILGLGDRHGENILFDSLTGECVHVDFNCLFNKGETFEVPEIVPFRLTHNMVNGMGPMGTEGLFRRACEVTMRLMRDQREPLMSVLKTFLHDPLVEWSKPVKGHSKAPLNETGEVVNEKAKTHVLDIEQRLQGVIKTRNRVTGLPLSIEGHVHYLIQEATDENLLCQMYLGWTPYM

Row | Structure (SMILES) | inhibition of growth at 10 µM (A549 [1]) [%] | inhibition of growth at 10 µM (HepG2 [2]) [%] | inhibition of growth at 10 µM (KB [3]) [%] | inhibition of growth at 10 µM (MCF7 [4]) [%] | inhibition of growth at 10 µM (HeLa [5]) [%] | inhibition of growth at 10 µM (HCT-116 [6]) [%] | inhibition of growth at 5 µM (A549 [7]) [%] | inhibition of growth at 5 µM (HepG2 [8]) [%] | inhibition of growth at 5 µM (KB [9]) [%] | inhibition of growth at 5 µM (MCF7 [10]) [%] | inhibition of growth at 5 µM (HeLa [11]) [%] | inhibition of growth at 5 µM (HCT-116 [12]) [%] | Activity (L02 [13]) | inhibition of growth at 2.5 µM (HCT-116 [14]) [%] | inhibition of growth at 2.5 µM (HCT-116 [15]) [%] | Activity (L02 [16]) | Activity (HCT-116 [17]) | Activity (HCT-116 [18]) | Activity (HCT-116 [19]) | Activity (HCT-116 [20]) | also measured
1 | Cc1cccc(-c2nnc(-c3c[nH]c4ncc(-c5ccc(S(C)(=O)=O)cc5)cc4c3=O)o2)c1 | 8.95 | 13.3 | 7.5 | 7.76 | 2.57 | 25.2 | 7.92 | 13.2 | 3.7 | 1.86 | 1.49 | 20.4 | Non-Toxic | 8.13 | 50.8 | Non-Toxic | Active | Active | Active | Active | Activity (HCT-116 [21]): Active; Activity (HCT-116 [22]): Active; viability at 2.5 µM (HCT-116 [23]): 70.4%; Activity (HCT-116 [24]): 4.61%; Activity (HCT-116 [25]): 6.89%; Activity (HCT-116 [26]): 18.1%; viability at 2.5 µM (HCT-116 [27]): 52.4%; Activity (HCT-116 [28]): 6.98%; Activity (HCT-116 [29]): 17.2%; Activity (HCT-116 [30]): 23.4%; inhibition [31]: Dose-dependent effect
2 | Cc1ccc(-c2nnc(-c3c[nH]c4ncc(-c5ccc(S(C)(=O)=O)cc5)cc4c3=O)o2)cc1 | 11.2 | 8.94 | 3.19 | 10.6 | 18.5 | 24.4 | 6.69 | 6.9 | 0.43 | 6.26 | 10.4 | 20.4 | Non-Toxic | 7.47 | 54.8 | Non-Toxic | Active | Active | Active | Active | Activity (HCT-116 [21]): Active; Activity (HCT-116 [22]): Active; viability at 2.5 µM (HCT-116 [23]): 72.4%; Activity (HCT-116 [24]): 10.6%; Activity (HCT-116 [25]): 6.26%; Activity (HCT-116 [26]): 10.8%; viability at 2.5 µM (HCT-116 [27]): 31.2%; Activity (HCT-116 [28]): 20%; Activity (HCT-116 [29]): 17.7%; Activity (HCT-116 [30]): 31.2%; inhibition [31]: Dose-dependent effect

From ChEMBL document CHEMBL4368880, “Synthesis and biological evaluation of 3-(1,3,4-oxadiazol-2-yl)-1,8-naphthyridin-4(1H)-ones as cisplatin sensitizers” (Medchemcomm, 2018)
